Data reported in ChEMBL document CHEMBL4513216, “Probing the Open Global Health Chemical Diversity Library for Multistage-Active Starting Points for Next-Generation Antimalarials” (ACS Infect Dis, 2020).

Experiment: Toxicity liver stage against HepG2, at 10uM
Format: cell-based
Set-up: test concentration 10 uM, cell line HepG2-A16-CD81EGFP
Details: human, HepG2-A16-CD81EGFP cells; read-out: INHIBITION
Summary of the method: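 Uninfected HepG2-A16-CD81EGFP cells, 3 × 10^3 per well, 1536-well, plated on prespotted compound at 10 μM final, parasite-free screening media added to match infected plates; puromycin 10 μM positive, DMSO 0.5% negative; run in parallel with 48 h PbLuc assay at 37 °C, 5% CO2; viability by CellTiter-Glo luminescence, normalized to controls.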

Structure (SMILES) | cytotoxicity at 10 µM [%]
Cc1nc(CN2CCCC(CCc3ccccc3C)C2)c[nH]1 (stereo not given) | -1.35
CCN(c1ccc(C(=O)NCCN2CCOCC2)cc1)S(=O)(=O)CC | 6.89
Cc1ccc(CC(=O)NC(C)C(=O)N2CCS(=O)(=O)CC2)s1 (stereo not given) | 11.2
NC(=O)c1cccc(OCC(=O)N2CCCC(n3ccnc3)C2)c1 (stereo not given) | -9.37
c1c(CN2CCCCC2)nc2n1CCNC2 | 3.91
O=C(CSc1ccc2c(c1)OCCO2)NS(=O)(=O)c1ccccc1 | -2.56
CC(C(=O)N1CCCCCC1)N1CCN(c2nccs2)CC1 (stereo not given) | 11.7
Cc1noc(C2CCCN(C(=O)c3cccc(Cl)c3)C2)n1 (stereo not given) | -1.58
CC(=O)N1CC(=O)N(c2cnn(C)c2)CC12CCN(Cc1ccsc1)C2 (stereo not given) | -17.6
Cc1nc2c(c(NCc3cc4ccccc4s3)n1)CCNCC2 | -48.3
Cc1cccc(CO[C@@H]2CC[C@H]3[C@H]2OCCN3Cc2nccs2)n1 | 5.2
CCN(C)S(=O)(=O)NCC1CCN(Cc2ccccc2F)C1 (stereo not given) | -2.48
CN(Cc1cccnc1)C1COC2(CCN(Cc3nccs3)CC2)C1 (stereo not given) | 6.37
Cc1noc([C@@H]2C[C@H]3OCC[C@H]3N(S(=O)(=O)c3ccccc3)C2)n1 | -126
CC(C)c1nn(C)c(N(C)C)c1CNC1CCOc2c(F)cccc21 (stereo not given) | -1.99
COC(=O)c1ccc(Cn2cccc(C(F)(F)F)c2=O)c(OC)c1 | 8.55
CCOC[C@@H]1CCC[C@]12CN(S(=O)(=O)c1cn(C)cn1)CCO2 | 5.7
Cn1ccnc1-c1cn(CCCc2csc(N)n2)nn1 | 0.963
Cc1cc(C)c(C(=O)N(C)CCN(C)C(=O)OC(C)(C)C)[nH]1 | 3.87
Cc1cccc(C(=O)NCC2CCS(=O)(=O)C2)n1 (stereo not given) | -6.21
O=C(NCCc1cccs1)[C@]12COC[C@H]1CN(Cc1ccccn1)C2 | -105
c1cncc(CO[C@H]2CO[C@@]3(CCN(Cc4ccoc4)C3)C2)c1 | -3.24
Cc1cnc2n(c1=O)C(CC(=O)NCc1ccccc1Cl)CS2 (stereo not given) | -7.86
CC(C)c1nc(CN(C)C(=O)c2ccccc2C2CCNC2)cs1 (stereo not given) | 4.46
CCc1cc(=O)[nH]c(-c2ccc(NC(CO)CC(C)C)nc2)n1 (stereo not given) | -146
Cc1ccc(-c2noc(CN3CC(n4cc(C)cn4)C3)n2)cc1 | -3.86
CC(C(=O)Nc1ccc(N2CCCCC2)nc1)n1cncn1 (stereo not given) | -31.2

Structure (SMILES) | cytotoxicity at 10 µM [%]
CC(O)CN1CCN(C(=O)c2cn(-c3ccccc3Cl)nn2)CC1 (stereo not given) | 0.361
Cc1ccc2c(c1)OC(C)CN2C(=O)Cc1ccc(C)nc1 (stereo not given) | -44.2
CCN1CCN(CCC(=O)NC2CC(c3cccc(Cl)c3)C2)CC1 (stereo not given) | -7.37
Cc1cc(CN2CCCC(Cn3cncn3)C2)on1 (stereo not given) | -25.2
COc1c(C)cnc(CN2CCCCC2Cn2nc(C)nc2C)c1C (stereo not given) | -0.627
CC(C)(C)Oc1ccccc1CNC(=O)C1CCCOC1 (stereo not given) | 0.997
O=C(c1csc(C2CC2)n1)N1CCCCC1Cn1cccn1 (stereo not given) | 0.745
CCN(Cc1ccccn1)Cc1cc(Cl)ccc1OC | 1.45
O=C(O)CC1CN(S(=O)(=O)c2cccc(F)c2)c2ccccc21 (stereo not given) | -4.17
CC(C)CN1CC[C@H]2OCC[C@@H](C(=O)N3CCCO3)[C@@H]2C1 | 3.45
CC(C)(C)C(=O)NCCNc1cc(N2CCCC2)ncn1 | -43
CCS(=O)(=O)c1cccc(C(=O)Nc2cccc3c2C(=O)N(C)C3=O)c1 | -139
CC(C)OCCOCc1cccc(NC(=O)NCc2ccncc2)c1 | -12
CNC(=O)[C@@H]1CN(C(=O)C2CCC2)C[C@H]1c1ccnc(N2CCCC2)n1 | -3.21
CCc1nnc(C(C)N2CCC(NC(=O)C3CCCCC3)CC2)o1 (stereo not given) | -8.35
O=C(NCC1CC1)C1=NOC2(CCN(Cc3ccc4c(c3)OCO4)C2)C1 (stereo not given) | -12.1
c1cnn(CC2CN(Cc3csc(C4CCCCC4)n3)CCO2)c1 (stereo not given) | -6.37
COC(=O)c1ccc(N2CCN(C(=O)c3cc(C)no3)C(C)C2)cc1 (stereo not given) | -0.192
Cn1ccnc1CN1CCN(Cc2cc(-c3ccccc3)no2)CC1 | -15.5
Cc1cc(-c2cc3nc(C)c(C)c(NCC4COCCO4)n3n2)no1 (stereo not given) | 8.97
COc1ccc(-n2ccc(C(=O)N(C)C(C)C3(C)CC3)n2)cc1 (stereo not given) | -2.41
Cc1cnc(N2CCOC3(COCCN(c4nccs4)C3)C2)nc1 (stereo not given) | -114
CCc1nsc(N2CCn3c(nnc3C(F)(F)F)C2)n1 | -0.657
CC(=O)N(C)CC(=O)Nc1cnc(-n2ccnc2)nc1 | -9.69
Cc1ccnc(OC[C@@]23CCO[C@@H]2CCN(S(C)(=O)=O)C3)n1 | 9.34
O=C(c1c(F)cccc1Br)N1CCCOCC1 | 6.69
Cc1nc(N)sc1C(=O)N1Cc2ccccc2OC2(CCOCC2)C1 | -24.6

Structure (SMILES) | cytotoxicity at 10 µM [%]
Cc1csc(N(C)C(=O)C2CC(=O)N(c3ccccc3Cl)C2)n1 (stereo not given) | 11.8
O=C1CO[C@H](c2ccc(NS(=O)(=O)c3ccccc3)cc2)[C@@H](CO)N1 | 2.17
Cc1cc(N2CCC3(CCC(=O)N(CCCO)C3)CC2)nc(N(C)C)n1 | -0.116
Cc1nnc(SCCNC(=O)Cn2cnc3ccccc3c2=O)s1 | 4.79
CC(C)c1nc(C2CCCN2Cc2ccon2)no1 (stereo not given) | -3.5
Cc1ccc(NC2CCN(C(=O)CCOCC(F)(F)F)CC2)nn1 | -2.78
O=C(c1ccc(Cl)cc1)N1CCn2c(nn(-c3cccc(Cl)c3)c2=O)C1 | 5.84
CNC(=O)[C@@H]1C[C@H]2CN(Cc3nccs3)C[C@H]2N1C | 7.73
CCOc1ccc(Cl)c(C(=O)N2CCN(c3ccncc3)CC2)n1 | -5.44
COCC(=O)NCC1(COc2cccnc2)C[C@@H](O)[C@@H](O)C1 (stereo not given in full) | 2.52
CC(=O)c1ccc(Cl)c(Cl)c1OCC(=O)NC(C)C | -9.66
O=C(N[C@@H]1CCN(c2ncc(Cl)cc2Cl)C[C@H]1O)c1cnccn1 | -8.92
CCCc1nc(CNCC2CCCN2c2cccnn2)no1 (stereo not given) | -9.52
CC(Cn1cc(Br)cn1)C(=O)Nc1ccc(Br)cn1 (stereo not given) | 73.3
Cc1ncsc1CN1C[C@@H](OCc2ccncc2)[C@H]2OCCC[C@H]21 | -148
Cc1ncsc1-c1nnc(C2CCN(CC3CCCCC3)CC2)o1 | 1.59
Cc1cc(-c2cnc(N3CCNC(=O)C3)nc2-c2sccc2C)on1 | -12
CN(C)CCNc1c(-c2ccccc2)c(=O)c1=O | -9.11
Cc1nc(CC(=O)NCCNc2nccc(C(F)(F)F)n2)cs1 | 14.3
CC1(C(=O)NCCN2CCCCC2)CCCN1C(=O)c1ccccc1 (stereo not given) | -6.44
CCCNC(=O)NCc1nc(C)c(C)o1 | 5.19
Cc1ccc(OC[C@@H]2CNC[C@H](C(=O)NCC3CCCO3)C2)cn1 (stereo not given in full) | -8.14
CCc1noc(CN(C)C(=O)C(C)(C)Oc2cccc(Cl)c2)n1 | -3.63
COC(=O)CNC(=O)C1CCN(S(C)(=O)=O)CC1 | 2.91
O=C(c1cn(CCN2CCCCC2)nn1)N1CCCCO1 | -4.55
O=C1NCC2(CCCN(C(=O)c3ccc4c(c3)OCCO4)CC2)O1 (stereo not given) | -9.35
